Assays:
HUVEC = assay: Antiproliferative activity against human HUVECs after 48 hrs; format: cell-based
Procedure, shortened: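 HUVEC kept in EGM, plated at 5000 cells/well and left to attach overnight. Cells were exposed to increasing drug concentrations for 48 h at 37 °C. DNA synthesis was read by colorimetric BrdU ELISA. Each concentration was run in triplicate in at least two independent experiments, reported as mean ±SD.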

MDA-MB-231 = assay: Antiproliferative activity against human MDA-MB-231 cells after 48 hrs; format: functional, cell-based; conditions: MDA-MB-231, 48 h
Procedure, shortened: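 MDA-MB-231 cells kept in DMEM with 10% FBS, 2 mM L-glutamine and penicillin/streptomycin, plated at 2000 cells/well and left to attach overnight. Cells were exposed to increasing concentrations for 48 h. Proliferation was read as DNA synthesis by colorimetric BrdU ELISA. Triplicates in at least two independent experiments, reported as mean ±SD.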

MCF7 = assay: Antiproliferative activity against human MCF7 cells after 8 to 10 days relative to 2-methoxyestradiol; format: functional
Procedure, shortened: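 Estrogen-dependent MCF-7 cells (passage 60–90) plated at 20–30,000 cells/well and left overnight. Cells were washed and starved 3 days in phenol red-free IMEM with 2% charcoal-dextran-stripped FBS, then treated with increasing concentrations in the same medium, refreshed every 2–3 days. Cells were Coulter-counted after 8 or 10 days. Triplicates in at least two independent experiments; stimulation index relative to 2-methoxyestradiol (1.00).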

| Structure (SMILES) | IC50 (HUVEC) [µM] | IC50 (MDA-MB-231) [µM] | Activity (MCF7) |
| --- | --- | --- | --- |
| COc1cc2c(cc1O)CC[C@@H]1[C@@H]2CC[C@]2(C)[C@@H](O)[C@H](CO)C[C@@H]12 | 2.92 | 4.26 | 0.93 |
| CCCC[C@H]1C[C@H]2[C@@H]3CCc4cc(O)c(OC)cc4[C@H]3CC[C@]2(C)[C@H]1O | 8.17 | 37.9 | 0.82 |
| COc1cc2c(cc1O)CC[C@@H]1[C@@H]2CC[C@]2(C)[C@@H](O)[C@H](CN(C)C)C[C@@H]12 | 36.8 | 22.7 | 1.43 |
| CCC[C@H]1C[C@H]2[C@@H]3CCc4cc(O)c(OC)cc4[C@H]3CC[C@]2(C)[C@H]1O | 17.1 | 45.1 | 0.93 |
| COc1cc2c(cc1O)CC[C@@H]1[C@@H]2CC[C@]2(C)[C@@H](O)[C@H](CC(C)C)C[C@@H]12 | 7.15 | 38.3 | 0.41 |
| COc1cc2c(cc1O)CC[C@@H]1[C@@H]2CC[C@]2(C)[C@@H](O)[C@@H](C)C[C@@H]12 | 2.26 | 2.4 | 1.62 |
| CCCC[C@@H]1C[C@H]2[C@@H]3CCc4cc(O)c(OC)cc4[C@H]3CC[C@]2(C)[C@H]1O | 18.2 | 27.9 | 0.73 |
| COc1cc2c(cc1O)CC[C@@H]1[C@@H]2CC[C@]2(C)[C@@H](O)[C@@H](CO)C[C@@H]12 | 6.36 | 6.09 | 1.14 |
| COc1cc2c(cc1O)CC[C@@H]1[C@@H]2CC[C@]2(C)[C@@H](O)CC[C@@H]12 [2-METHOXYESTRADIOL] | 0.84 | 1 |  |
| CCC[C@@H]1C[C@H]2[C@@H]3CCc4cc(O)c(OC)cc4[C@H]3CC[C@]2(C)[C@H]1O | 6.55 | 35.1 | 0.83 |
| COc1cc2c(cc1O)CC[C@@H]1[C@@H]2CC[C@]2(C)[C@@H](O)[C@H](C)C[C@@H]12 | 0.35 | 0.74 | 2.07 |
| CC[C@@H]1C[C@H]2[C@@H]3CCc4cc(O)c(OC)cc4[C@H]3CC[C@]2(C)[C@H]1O | 1.35 | 3.59 | 1.09 |

— ChEMBL document CHEMBL1137562, “Synthesis and structure-activity relationships of 16-modified analogs of 2-methoxyestradiol” (Bioorg Med Chem, 2007)
